Where a chain is given by its changes, count along the chain named.
What was measured:
Settings in all cases: stereoisomer not certain
OR1F12P (Homo sapiens) = biological target: T1, OR1F12P (Homo sapiens) (UniProt Q8NHA8)
T1 sequence (whole entry): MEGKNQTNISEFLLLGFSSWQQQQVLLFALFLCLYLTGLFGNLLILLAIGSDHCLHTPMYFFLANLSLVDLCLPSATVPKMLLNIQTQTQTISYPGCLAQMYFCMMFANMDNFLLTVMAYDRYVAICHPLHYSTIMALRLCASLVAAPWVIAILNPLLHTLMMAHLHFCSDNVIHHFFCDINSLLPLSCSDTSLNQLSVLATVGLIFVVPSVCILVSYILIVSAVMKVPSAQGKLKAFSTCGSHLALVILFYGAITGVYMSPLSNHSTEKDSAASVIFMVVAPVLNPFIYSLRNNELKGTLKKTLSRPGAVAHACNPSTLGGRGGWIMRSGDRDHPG
Outline: (§1)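 Each entry records the cell line, G-protein, co-transfected protein and tags used. Methods varied with the source, often transient luciferase assays in mammalian cell lines. A receptor–molecule pair is called responsive (active) if the original authors judged its signal statistically different from baseline and non-responsive (inactive) otherwise.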

OR1F1 = test system: T2, OR1F1
T2 sequence (whole entry): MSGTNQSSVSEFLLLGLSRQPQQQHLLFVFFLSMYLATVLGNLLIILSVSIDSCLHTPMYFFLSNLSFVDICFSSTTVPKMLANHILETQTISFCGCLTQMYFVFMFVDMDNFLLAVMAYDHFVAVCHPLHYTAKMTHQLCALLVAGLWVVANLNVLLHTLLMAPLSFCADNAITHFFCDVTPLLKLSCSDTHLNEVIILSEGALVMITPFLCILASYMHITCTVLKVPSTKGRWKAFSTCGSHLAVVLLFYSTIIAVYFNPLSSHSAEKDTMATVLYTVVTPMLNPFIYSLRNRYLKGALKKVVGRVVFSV
Outline: as §1

OR1G1 (Homo sapiens) = biological target: T3, OR1G1 (Homo sapiens) (UniProt P47890)
T3 sequence (whole entry): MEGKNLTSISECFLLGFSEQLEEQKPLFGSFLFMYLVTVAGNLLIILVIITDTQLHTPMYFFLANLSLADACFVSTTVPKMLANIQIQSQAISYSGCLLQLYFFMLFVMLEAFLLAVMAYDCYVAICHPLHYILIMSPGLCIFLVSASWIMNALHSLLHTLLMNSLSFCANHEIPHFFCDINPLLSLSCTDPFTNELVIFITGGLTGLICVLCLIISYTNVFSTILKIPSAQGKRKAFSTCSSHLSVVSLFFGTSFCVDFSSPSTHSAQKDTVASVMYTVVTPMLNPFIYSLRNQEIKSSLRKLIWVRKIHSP
Outline: as §1

OR1I1 (Homo sapiens) = biological target: T4, OR1I1 (Homo sapiens) (UniProt O60431)
T4 sequence (whole entry): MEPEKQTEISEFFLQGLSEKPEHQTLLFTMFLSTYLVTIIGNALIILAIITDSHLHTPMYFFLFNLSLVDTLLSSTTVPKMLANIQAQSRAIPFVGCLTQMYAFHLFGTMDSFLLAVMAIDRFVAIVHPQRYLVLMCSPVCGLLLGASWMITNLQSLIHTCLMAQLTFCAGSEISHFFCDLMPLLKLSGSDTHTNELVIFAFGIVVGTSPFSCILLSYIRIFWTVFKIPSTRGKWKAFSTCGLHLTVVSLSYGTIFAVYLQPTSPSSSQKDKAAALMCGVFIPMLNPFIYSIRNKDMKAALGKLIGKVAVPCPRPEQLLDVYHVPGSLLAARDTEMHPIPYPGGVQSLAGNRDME
Outline: as §1

OR1J1 (Homo sapiens) = biological target: T5, OR1J1 (Homo sapiens) (UniProt Q8NGS3)
T5 sequence (whole entry): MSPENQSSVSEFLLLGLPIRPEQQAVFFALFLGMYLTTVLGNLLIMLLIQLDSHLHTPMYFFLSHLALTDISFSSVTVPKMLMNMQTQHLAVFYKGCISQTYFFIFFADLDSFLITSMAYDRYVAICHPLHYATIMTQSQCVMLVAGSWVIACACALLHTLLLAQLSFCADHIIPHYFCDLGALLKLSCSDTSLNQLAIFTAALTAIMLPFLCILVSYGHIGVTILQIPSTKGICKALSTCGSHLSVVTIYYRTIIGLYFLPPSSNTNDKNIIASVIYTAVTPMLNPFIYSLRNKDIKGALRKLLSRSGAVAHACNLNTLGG
Outline: as §1

OR1J2 (Homo sapiens) = biological target: T6, OR1J2 (Homo sapiens) (UniProt Q8NGS2)
T6 sequence (whole entry): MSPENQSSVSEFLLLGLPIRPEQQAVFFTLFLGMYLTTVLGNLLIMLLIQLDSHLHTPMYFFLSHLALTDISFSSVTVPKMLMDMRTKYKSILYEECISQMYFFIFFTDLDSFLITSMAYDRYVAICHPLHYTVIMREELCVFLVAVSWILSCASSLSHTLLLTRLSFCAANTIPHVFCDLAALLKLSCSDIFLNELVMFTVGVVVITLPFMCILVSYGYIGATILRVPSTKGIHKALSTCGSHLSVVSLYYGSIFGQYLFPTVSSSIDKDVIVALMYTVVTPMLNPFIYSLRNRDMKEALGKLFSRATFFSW
Outline: as §1

OR1J4 (Homo sapiens) = biological target: T7, OR1J4 (Homo sapiens) (UniProt Q8NGS1)
T7 sequence (whole entry): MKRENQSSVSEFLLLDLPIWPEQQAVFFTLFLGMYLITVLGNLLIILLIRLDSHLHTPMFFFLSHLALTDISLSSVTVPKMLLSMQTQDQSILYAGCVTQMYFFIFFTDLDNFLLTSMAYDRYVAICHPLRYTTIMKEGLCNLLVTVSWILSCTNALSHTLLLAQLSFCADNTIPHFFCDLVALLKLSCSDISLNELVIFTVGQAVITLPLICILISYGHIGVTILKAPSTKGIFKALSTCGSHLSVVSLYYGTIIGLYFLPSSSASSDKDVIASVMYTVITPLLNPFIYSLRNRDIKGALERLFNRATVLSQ
Outline: as §1

OR1K1 (Homo sapiens) = biological target: T8, OR1K1 (Homo sapiens) (UniProt Q8NGR3)
T8 sequence (whole entry): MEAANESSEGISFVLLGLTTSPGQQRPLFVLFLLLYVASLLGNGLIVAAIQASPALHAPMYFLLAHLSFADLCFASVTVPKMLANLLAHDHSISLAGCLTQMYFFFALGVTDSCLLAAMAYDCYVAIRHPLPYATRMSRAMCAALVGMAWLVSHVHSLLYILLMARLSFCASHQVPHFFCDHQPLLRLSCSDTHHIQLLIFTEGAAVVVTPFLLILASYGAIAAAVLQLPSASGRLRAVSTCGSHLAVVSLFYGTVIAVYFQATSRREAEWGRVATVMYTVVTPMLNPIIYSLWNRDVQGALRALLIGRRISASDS
Outline: as §1

OR1L1 = test system: T9, OR1L1
T9 sequence (whole entry): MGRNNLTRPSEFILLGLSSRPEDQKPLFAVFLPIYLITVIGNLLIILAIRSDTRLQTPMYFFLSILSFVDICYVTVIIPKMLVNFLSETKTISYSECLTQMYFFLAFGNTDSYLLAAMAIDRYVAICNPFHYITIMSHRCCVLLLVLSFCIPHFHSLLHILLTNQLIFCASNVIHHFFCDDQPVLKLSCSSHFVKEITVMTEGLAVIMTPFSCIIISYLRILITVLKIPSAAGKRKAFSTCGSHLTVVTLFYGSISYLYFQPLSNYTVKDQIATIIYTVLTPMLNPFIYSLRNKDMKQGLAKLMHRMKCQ
Outline: as §1

OR1L3 (Homo sapiens) = biological target: T10, OR1L3 (Homo sapiens) (UniProt Q8NH93)
T10 sequence (whole entry): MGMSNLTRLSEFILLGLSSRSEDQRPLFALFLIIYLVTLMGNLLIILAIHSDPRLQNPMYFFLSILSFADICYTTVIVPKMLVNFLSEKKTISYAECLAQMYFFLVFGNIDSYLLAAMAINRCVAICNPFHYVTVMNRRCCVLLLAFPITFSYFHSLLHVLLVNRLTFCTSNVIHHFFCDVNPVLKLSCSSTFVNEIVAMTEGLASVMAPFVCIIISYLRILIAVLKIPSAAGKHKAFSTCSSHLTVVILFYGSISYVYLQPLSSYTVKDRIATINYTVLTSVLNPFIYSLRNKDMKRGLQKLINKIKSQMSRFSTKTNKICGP
Outline: as §1

OR1L4 (Homo sapiens) = biological target: T11, OR1L4 (Homo sapiens) (UniProt Q8NGR5)
T11 sequence (whole entry): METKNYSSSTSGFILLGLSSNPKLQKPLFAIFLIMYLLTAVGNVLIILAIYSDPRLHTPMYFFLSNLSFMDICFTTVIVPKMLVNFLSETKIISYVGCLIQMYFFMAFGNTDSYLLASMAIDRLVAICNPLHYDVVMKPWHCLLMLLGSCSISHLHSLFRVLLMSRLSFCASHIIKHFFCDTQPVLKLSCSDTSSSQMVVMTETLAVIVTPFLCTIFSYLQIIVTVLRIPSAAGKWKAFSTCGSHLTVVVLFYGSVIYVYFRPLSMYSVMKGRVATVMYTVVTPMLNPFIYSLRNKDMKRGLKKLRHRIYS
Outline: as §1

OR1L4 = test system: T12, OR1L4
T12 sequence (whole entry): T11 sequence (whole entry) with G234R
Outline: as §1

OR1L6 = test system: T13, OR1L6
T13 sequence (whole entry): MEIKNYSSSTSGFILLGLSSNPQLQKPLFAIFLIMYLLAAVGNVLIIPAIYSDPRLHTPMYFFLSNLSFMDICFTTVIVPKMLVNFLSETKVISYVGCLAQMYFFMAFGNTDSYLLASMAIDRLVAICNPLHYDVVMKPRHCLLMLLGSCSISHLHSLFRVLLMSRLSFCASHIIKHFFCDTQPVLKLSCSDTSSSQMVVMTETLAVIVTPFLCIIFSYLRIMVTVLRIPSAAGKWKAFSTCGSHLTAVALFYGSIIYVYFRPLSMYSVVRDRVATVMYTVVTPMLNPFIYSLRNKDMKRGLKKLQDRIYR
Outline: as §1

OR1L8 (Homo sapiens) = biological target: T14, OR1L8 (Homo sapiens) (UniProt Q8NGR8)
T14 sequence (whole entry): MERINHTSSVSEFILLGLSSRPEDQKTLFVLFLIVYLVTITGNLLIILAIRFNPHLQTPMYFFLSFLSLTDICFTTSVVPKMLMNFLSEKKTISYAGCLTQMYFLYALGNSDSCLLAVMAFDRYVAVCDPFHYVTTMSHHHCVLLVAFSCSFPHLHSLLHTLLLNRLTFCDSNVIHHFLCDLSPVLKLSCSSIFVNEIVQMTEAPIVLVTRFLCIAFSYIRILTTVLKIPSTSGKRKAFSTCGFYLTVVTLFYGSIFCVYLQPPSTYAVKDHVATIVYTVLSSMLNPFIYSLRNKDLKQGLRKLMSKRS
Outline: as §1

OR1L8 T27P R211P = test system: T15, OR1L8 T27P R211P
T15 sequence (whole entry): T14 sequence (whole entry) with T27P, R211P
Outline: as §1

OR1M1 (Homo sapiens) = biological target: T16, OR1M1 (Homo sapiens) (UniProt Q8NGA1)
T16 sequence (whole entry): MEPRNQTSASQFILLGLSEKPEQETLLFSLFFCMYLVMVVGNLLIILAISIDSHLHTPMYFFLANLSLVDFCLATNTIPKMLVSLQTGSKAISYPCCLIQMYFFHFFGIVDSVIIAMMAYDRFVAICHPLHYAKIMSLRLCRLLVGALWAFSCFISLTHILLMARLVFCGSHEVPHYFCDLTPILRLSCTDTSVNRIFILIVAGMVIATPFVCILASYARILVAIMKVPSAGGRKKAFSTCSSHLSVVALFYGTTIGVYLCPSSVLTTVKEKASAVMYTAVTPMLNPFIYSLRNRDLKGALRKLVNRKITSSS
Outline: as §1

OR1N1 (Homo sapiens) = biological target: T17, OR1N1 (Homo sapiens) (UniProt Q8NGS0)
T17 sequence (whole entry): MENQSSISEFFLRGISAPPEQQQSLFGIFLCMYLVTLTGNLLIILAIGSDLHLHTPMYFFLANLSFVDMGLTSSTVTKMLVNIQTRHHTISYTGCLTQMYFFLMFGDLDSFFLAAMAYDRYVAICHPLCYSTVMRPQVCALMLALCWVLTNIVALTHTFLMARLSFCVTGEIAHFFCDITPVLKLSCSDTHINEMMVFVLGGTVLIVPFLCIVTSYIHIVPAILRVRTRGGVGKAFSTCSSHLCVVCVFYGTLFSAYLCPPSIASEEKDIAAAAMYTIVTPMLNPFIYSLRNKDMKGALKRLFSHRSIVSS
Outline: as §1

OR1N2 W37R = test system: T18, OR1N2 W37R
T18 sequence (whole entry): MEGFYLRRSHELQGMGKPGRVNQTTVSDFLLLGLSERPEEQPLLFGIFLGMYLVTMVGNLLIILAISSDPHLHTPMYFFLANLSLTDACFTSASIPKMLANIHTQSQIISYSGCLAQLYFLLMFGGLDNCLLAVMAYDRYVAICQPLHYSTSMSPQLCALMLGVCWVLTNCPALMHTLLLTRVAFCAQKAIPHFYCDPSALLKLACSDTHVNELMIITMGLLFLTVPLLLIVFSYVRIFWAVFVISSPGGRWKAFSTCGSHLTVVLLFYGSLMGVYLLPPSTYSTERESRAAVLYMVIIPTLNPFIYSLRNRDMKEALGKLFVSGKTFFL
Outline: as §1

Measured: odorant receptor agonist call

CCC1OC(=O)C(O)=C1C (stereo not drawn)
inactive: all assays above

From the M2OR odorant receptor database
